ChEMBL document CHEMBL1156957, “Synthesis, antitubulin, and antiproliferative SAR of analogues of 2-methoxyestradiol-3,17-O,O-bis-sulfamate” (J Med Chem, 2010)
pIC50: −log10 of the molar value.

How the values were obtained:
HOP-62 = test: Antiproliferative activity against human HOP62 cells after 96 hrs by WST-1 assay; format: functional; conditions: HOP-62, 96 h
DU-145 = test: Antiproliferative activity against human DU145 cells after 96 hrs by WST-1 assay; format: functional; conditions: DU-145, 96 h
In short: (§1)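 DU-145 and MDA-MB-231 cells kept in RPMI-1640 with 10% FBS, penicillin and streptomycin at 37 °C, 5% CO2. Seeded at 5000 cells/well and exposed to 10^-9–10^-4 M compound or vehicle for 96 h. Live cells counted by WST-1. Viability taken as percent of mean control and GI50 derived. Triplicate experiments.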

SF-539 = test: Antiproliferative activity against human SF539 cells after 96 hrs by WST-1 assay; format: functional; conditions: SF-539, 96 h
MDA-MB-231 = test: Antiproliferative activity against human MDA-MB-231 cells after 96 hrs by WST-1 assay; format: functional; conditions: MDA-MB-231, 96 h; in short: as §1
OVCAR-3 = test: Antiproliferative activity against human OVCAR-3 cells after 96 hrs by WST-1 assay; format: functional; conditions: OVCAR-3, 96 h
UACC-62 = test: Antiproliferative activity against human UACC62 cells after 96 hrs by WST-1 assay; format: functional; conditions: UACC-62, 96 h
HCT-116 = test: Antiproliferative activity against human HCT116 cells after 96 hrs by WST-1 assay; format: functional; conditions: HCT-116, 96 h
SN12C = test: Antiproliferative activity against human SN12C cells after 96 hrs by WST-1 assay; format: functional
[1] = Inhibition of bovine brain tubulin assembly assessed as decrease in turbidity after 20 mins; parameters: species or system Bos taurus
In short: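 Bovine brain tubulin at 1.0 mg/mL (10 μM) preincubated 15 min at 30 °C with varying compound concentrations, no GTP. Chilled on ice, then GTP added (0.4 mM final). Baseline taken at 0 °C, then rapid jump to 30 °C and turbidity rise followed spectrophotometrically for 20 min. IC50 is the concentration halving the turbidity increase.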

Bos taurus = organism: Bos taurus; test: Displacement of [3H]colchicine from bovine brain tubulin at 5 uM after 10 mins
MCF7 = test: Antiproliferative activity against human MCF7 cells after 96 hrs by WST-1 assay; format: functional; conditions: MCF7, 96 h

SMILES | GI50 (DU-145) [µM] | GI50 (MDA-MB-231) [nM] | GI50 (OVCAR-3) [nM] | GI50 (HCT-116) [µM] | pIC50 [1] | inhibition (Bos taurus) [%] | GI50 (MCF7) [µM] | GI50 (HOP-62) [nM] | GI50 (SF-539) [nM] | GI50 (UACC-62) [µM] | GI50 (SN12C) [µM]
CCc1cc2c(cc1O)CC[C@@H]1[C@@H]2CC[C@]2(C)[C@@H](NS(C)(=O)=O)CC[C@@H]12 | > 100 | – | – | – | – | – | – | – | – | – | –
COc1cc2c(cc1OS(N)(=O)=O)CC[C@@H]1[C@@H]2CC[C@]2(C)[C@@H](OS(N)(=O)=O)CC[C@@H]12 | – | – | < 10 | 0.045 | 5.66 | 28 | – | 51 | 36 | < 0.01 | –
CCc1cc2c(cc1O)CC[C@@H]1[C@@H]2CC[C@]2(C)[C@@H](N)CC[C@@H]12 | 60.8 | – | – | – | – | – | – | – | – | – | –
CCc1cc2c(cc1O)CC[C@@H]1[C@@H]2CC[C@]2(C)[C@@H](NS(N)(=O)=O)CC[C@@H]12 | > 100 | – | – | – | – | – | – | – | – | – | –
COc1cc2c(cc1O)CC[C@@H]1[C@@H]2CC[C@]2(C)[C@@H](NS(C)(=O)=O)CC[C@@H]12 | > 100 | – | > 100000 | 60.3 | – | – | – | > 100000 | > 100000 | > 100 | > 100
CCc1cc2c(cc1O)CC[C@@H]1[C@@H]2CC[C@]2(C)[C@@H](C[N+](=O)[O-])CC[C@@H]12 | 12.2 | 10400 | – | – | – | – | – | – | – | – | –
COc1cc2c(cc1O)CC[C@@H]1[C@@H]2CC[C@]2(C)[C@@H](O)CC[C@@H]12 [2-METHOXYESTRADIOL] | 1.22 | – | 210 | 0.47 | 5.15 | 17 | – | 700 | 320 | 0.36 | 0.95
COc1cc2c(cc1OCc1ccccc1)CC[C@@H]1[C@@H]2CC[C@]2(C)[C@@H](OS(C)(=O)=O)CC[C@@H]12 | – | – | 2900 | 5.9 | – | – | – | 6900 | 4600 | 14.4 | 19.9
COc1cc2c(cc1OS(N)(=O)=O)CC[C@@H]1[C@@H]2CC[C@]2(C)[C@@H](NS(C)(=O)=O)CC[C@@H]12 | 9.9 | 5200 | 3500 | 5.6 | – | – | – | 9600 | 3200 | 7.1 | 23.4
CCc1cc2c(cc1O)CC[C@@H]1[C@@H]2CC[C@]2(C)[C@@H](CN(C)C)CC[C@@H]12 | 10.1 | 9500 | 39800 | 11.5 | – | – | – | 21400 | 16200 | 18.6 | 43.7
COc1cc2c(cc1OS(=O)(=O)N(C)C)CC[C@@H]1[C@@H]2CC[C@]2(C)C(=O)CC[C@@H]12 | – | – | – | – | < 4.40 | – | > 10 | – | – | – | –
COc1cc2c(cc1O)CC[C@@H]1[C@@H]2CC[C@]2(C)C(OS(N)(=O)=O)CC[C@@H]12 (some centres undefined) | – | – | – | – | < 4.40 | – | – | – | – | – | –
CCc1cc2c(cc1OS(N)(=O)=O)CC[C@@H]1[C@@H]2CC[C@]2(C)[C@@H](OS(C)(=O)=O)CC[C@@H]12 | 0.57 | 200 | < 10 | < 0.01 | 5.80 | 49 | – | < 10 | < 10 | < 0.01 | < 0.01
CCc1cc2c(cc1O)CC[C@@H]1[C@@H]2CC[C@@]2(C)[C@H]1CC[C@@H]2S(C)(=O)=O | > 100 | > 100000 | – | – | – | – | – | – | – | – | –
CCc1cc2c(cc1OS(N)(=O)=O)CC[C@@H]1[C@@H]2CC[C@]2(C)[C@@H](OS(N)(=O)=O)CC[C@@H]12 | – | – | < 10 | – | 5.89 | 45 | – | < 10 | < 10 | < 0.01 | 0.028
COc1cc2c(cc1O)CC[C@@H]1[C@@H]2CC[C@]2(C)[C@@H](NS(N)(=O)=O)CC[C@@H]12 | 58.6 | – | – | – | – | – | – | – | – | – | –
CCc1cc2c(cc1O)CC[C@@H]1[C@@H]2CC[C@]2(C)[C@@H](CCN(C)C)CC[C@@H]12 | 7.96 | 4740 | – | – | – | – | – | – | – | – | –

Continued by falling GI50 (DU-145), values first:

GI50 (DU-145) [µM] | GI50 (MDA-MB-231) [nM] | GI50 (OVCAR-3) [nM] | GI50 (HCT-116) [µM] | pIC50 [1] | inhibition (Bos taurus) [%] | GI50 (MCF7) [µM] | SMILES | GI50 (HOP-62) [nM] | GI50 (SF-539) [nM] | GI50 (UACC-62) [µM] | GI50 (SN12C) [µM]
6.13 | 5600 | – | – | – | – | – | COc1cc2c(cc1OS(N)(=O)=O)CC[C@@H]1[C@@H]2CC[C@]2(C)[C@@H](NS(N)(=O)=O)CC[C@@H]12 | – | – | – | –
5.58 | – | – | – | – | – | – | CCc1cc2c(cc1O)CC[C@@H]1[C@@H]2CC[C@]2(C)[C@@H](OS(C)(=O)=O)CC[C@@H]12 | – | – | – | –
4.2 | 2370 | – | – | – | – | – | COc1cc2c(cc1O)CC[C@@H]1[C@@H]2CC[C@]2(C)[C@@H](OS(C)(=O)=O)CC[C@@H]12 | – | – | – | –
3.54 | 2960 | – | – | – | – | – | CCc1cc2c(cc1OS(N)(=O)=O)CC[C@@H]1[C@@H]2CC[C@]2(C)[C@@H](CCN(C)C)CC[C@@H]12 | – | – | – | –
3.4 | – | – | – | 4.70 | – | – | CCCc1cc2c(cc1OS(N)(=O)=O)CC[C@@H]1[C@@H]2CC[C@]2(C)C(OS(N)(=O)=O)CC[C@@H]12 (some centres undefined) | – | – | – | –
3.05 | 4030 | 12600 | 9.1 | – | – | – | CCc1cc2c(cc1OS(N)(=O)=O)CC[C@@H]1[C@@H]2CC[C@]2(C)[C@@H](CN(C)C)CC[C@@H]12 | 13500 | 12600 | 11.7 | 18.2
2.64 | 3560 | – | – | – | – | – | COc1cc2c(cc1O)CC[C@@H]1[C@@H]2CC[C@]2(C)[C@@H](N)CC[C@@H]12 | – | – | – | –
0.84 | 3520 | 710 | 4.37 | – | – | – | CCc1cc2c(cc1OS(N)(=O)=O)CC[C@@H]1[C@@H]2CC[C@]2(C)[C@@H](NS(C)(=O)=O)CC[C@@H]12 | 4170 | 470 | 5.89 | 6.92
0.52 | 230 | 540 | 0.78 | – | – | – | COc1cc2c(cc1OS(N)(=O)=O)CC[C@@H]1[C@@H]2CC[C@]2(C)[C@@H](OS(C)(=O)=O)CC[C@@H]12 | 1170 | 340 | 0.65 | 3.1
0.49 | 120 | – | – | – | – | – | COc1cc2c(cc1O)CC[C@@H]1[C@@H]2CC[C@]2(C)[C@@H](CC#N)CC[C@@H]12 | – | – | – | –
0.46 | 120 | – | – | 5.48 | 22 | – | COc1cc2c(cc1OS(N)(=O)=O)CC[C@@H]1[C@@H]2CC[C@]2(C)C(=O)CC[C@@H]12 | – | – | – | –
0.38 | – | – | – | 5.89 | 46 | – | Cc1cc2c(cc1OS(N)(=O)=O)CC[C@@H]1[C@@H]2CC[C@]2(C)C(OS(N)(=O)=O)CC[C@@H]12 (some centres undefined) | – | – | – | –
0.19 | 230 | < 10 | < 0.01 | 5.68 | 37 | – | CCc1cc2c(cc1OS(N)(=O)=O)CC[C@@H]1[C@@H]2CC[C@]2(C)[C@@H](CS(C)(=O)=O)CC[C@@H]12 | < 10 | < 10 | 10.7 | < 0.01
0.14 | 170 | 25 | 0.041 | 5.77 | 74 | – | CCc1cc2c(cc1OS(N)(=O)=O)CC[C@@H]1[C@@H]2CC[C@]2(C)[C@@H](C[N+](=O)[O-])CC[C@@H]12 | 31 | 21 | 0.063 | 0.066
0.11 | 230 | – | – | 5.44 | 28 | – | CCc1cc2c(cc1OS(N)(=O)=O)CC[C@@H]1[C@@H]2CC[C@@]2(C)[C@H]1CC[C@@H]2S(C)(=O)=O | – | – | – | –
0.062 | 71 | – | – | 5.89 | 78 | – | COc1cc2c(cc1OS(N)(=O)=O)CC[C@@H]1[C@@H]2CC[C@]2(C)[C@@H](CC#N)CC[C@@H]12 | – | – | – | –
0.054 | 141 | – | – | – | – | – | CCc1cc2c(cc1OS(N)(=O)=O)CC[C@@H]1[C@@H]2CC[C@]2(C)[C@@H](CC#N)CC[C@@H]12 | – | – | – | –
